From ChEMBL document CHEMBL1154240, “Molecular-targeted antitumor agents. 19. Furospongolide from a marine Lendenfeldia sp. sponge inhibits hypoxia-inducible factor-1 activation in breast tumor cells” (J Nat Prod, 2008)
Active and inactive are the calls of the source. No cut-off for these calls is given here.

Assays:
MDA-MB-231 [1] = test: Cytotoxicity against human MDA-MB-231 cells under hypoxic condition after 48 hrs by natural red method; type: functional, cell-based; details: MDA-MB-231, 48 h
Method in brief: (§1)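 Cells plated at 30,000/well in DMEM/F12 with 10% FCS and antibiotics and left overnight, then given compound in serum-free DMEM/F12. After a 30 min pre-exposure, incubation ran 48 h under normoxia (5% CO2/95% air) or hypoxia (1% O2/5% CO2/94% N2). Viability was read by neutral red, expressed as % inhibition, from one experiment in triplicate.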

PC-3 [2] = test: Cytotoxicity against human PC3 cells under hypoxic condition after 48 hrs by natural red method; type: functional, cell-based; details: PC-3, 48 h; method in brief: as §1
[3] = target: T1, Hypoxia inducible factors; HIF-1-alpha, HIF-2-alpha (Homo sapiens, UniProt Q16665+Q99814); test: Inhibition of hypoxia-induced HIF1 activation in human T47D cells after 16 hrs by pTK-HRE3-luciferase reporter gene assay; type: cell-based
Method in brief: (§2)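 Cells transiently transfected with the pHRE-TK-Luc reporter (HIF-1) or the CMV-driven pGL3-Control plasmid, given compound, then exposed for 16 h to hypoxia (1% O2/5% CO2/94% N2, 37°C) or 10 μM 1,10-phenanthroline. Luciferase read-out: % inhibition = (1 − treated/induced light output) × 100. One experiment in triplicate.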

[4] = target: T1, Hypoxia inducible factors; HIF-1-alpha, HIF-2-alpha; test: Inhibition of hypoxia-induced HIF1 activation in human PC3 cells after 16 hrs by pTK-HRE3-luciferase reporter gene assay; type: cell-based; details: pc-3; method in brief: as §2
MDA-MB-231 [5] = test: Cytotoxicity against human MDA-MB-231 cells under normoxic condition after 48 hrs by natural red method; type: functional, cell-based; details: MDA-MB-231, 48 h; method in brief: as §1
[6] = target: T1, Hypoxia inducible factors; HIF-1-alpha, HIF-2-alpha; test: Inhibition of 1,10-phenanthroline-induced HIF1 activation in human T47D cells after 16 hrs by pTK-HRE3-luciferase reporter gene assay; type: cell-based; method in brief: as §2
T47D [7] = test: Cytotoxicity against human T47D cells under normoxic condition after 48 hrs by natural red method; type: functional, cell-based; method in brief: as §1
[8] = target: T1, Hypoxia inducible factors; HIF-1-alpha, HIF-2-alpha; test: Inhibition of 1,10-phenanthroline-induced HIF1 activation in human PC3 cells after 16 hrs by pTK-HRE3-luciferase reporter gene assay; type: cell-based; details: pc-3; method in brief: as §2
MCF7 [9] = test: Cytotoxicity against human MCF7 cells under hypoxic condition after 48 hrs by natural red method; type: functional, cell-based; details: MCF7, 48 h; method in brief: as §1
PC-3 [10] = test: Cytotoxicity against human PC3 cells under normoxic condition after 48 hrs by natural red method; type: functional, cell-based; details: PC-3, 48 h; method in brief: as §1
T47D [11] = test: Cytotoxicity against human T47D cells under hypoxic condition after 48 hrs by natural red method; type: functional, cell-based; method in brief: as §1
MCF7 [12] = test: Cytotoxicity against human MCF7 cells under normoxic condition after 48 hrs by natural red method; type: functional, cell-based; details: MCF7, 48 h; method in brief: as §1
[13] = Selectivity ratio of IC50 for inhibition of hypoxia-induced HIF1 activation in human T47D cells to IC50 for cytotoxicity to human T47D cells; type: toxicity, cell-based; details: read-out: Ratio IC50
T47D [14] = test: Inhibition of electron transport protein complex 4 in human T47D cells assessed as decrease in oxygen consumption at 30 uM pretreated for 2 hrs before TMPD/ascorbate addition by mitochondrial respiration assay; type: cell-based
Method in brief: (§3)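 T47D cells permeabilized with 30 μM digitonin in Clark-electrode chamber containing buffer of 20 mM HEPES pH 7.3, 120 mM KCl, 2 mM KH2PO4, 2 mM MgCl2, 1 mM EGTA, 0.3% fat-free BSA. Substrates: 5 mM pyruvate + 5 mM malate (complex I), 5 mM succinate (complex II), 5 mM ascorbate + 0.2 mM TMPD (complex IV); rotenone and antimycin A as inhibitors. Oxygen consumption monitored.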

T47D [15] = test: Inhibition of electron transport protein complex 2 in human T47D cells assessed as decrease in oxygen consumption at 30 uM pretreated for 2 hrs before succinate addition by mitochondrial respiration assay; type: cell-based; method in brief: as §3
T47D [16] = test: Inhibition of 1,10-phenanthroline-induced VEGF secretion in human T47D cells at 30 uM after 16 hrs by ELISA; type: functional, cell-based
Method in brief: (§4)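 T47D plated at 356,000 cells/well and left overnight at 37°C. Compound added in serum-free DMEM/F12 for 30 min under air, then 16 h under hypoxia (1% O2/5% CO2/94% N2) or with 10 μM 1,10-phenanthroline. Secreted VEGF in conditioned medium was measured by ELISA and normalized to total lysate protein (BCA).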

T47D [17] = test: Inhibition of electron transport protein complex 1 in human T47D cells assessed as decrease in oxygen consumption at 30 uM pretreated for 2 hrs before malate and pyruvate addition by mitochondrial respiration assay; type: cell-based; method in brief: as §3
T47D [18] = test: Inhibition of hypoxia-induced VEGF secretion in human T47D cells after 16 hrs by ELISA; type: functional, cell-based; method in brief: as §4
T47D [19] = test: Inhibition of cellular respiration in human T47D cells assessed as oxygen consumption at 30 uM; type: functional, cell-based
Method in brief: (§5)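 Intact T47D cells (5×10^6, equilibrated to 30°C) in 1 mL serum- and antibiotic-free DMEM/F12, with 17.5 mM glucose as substrate, in a Clark-type oxygen electrode. After 15 min baseline, compound in isopropyl alcohol injected at 3 min intervals. Oxygen consumption measured in triplicate; one-way ANOVA with Bonferroni post test.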

[20] = target: Hypoxia-inducible factor 1-alpha (Homo sapiens) (UniProt Q16665); test: Inhibition of 1,10-phenanthroline-induced nuclear HIF1alpha in human T47D cells at 10 uM after 4 hrs by Western blot analysis; type: cell-based
[21] = target: Aryl hydrocarbon receptor nuclear translocator (Homo sapiens) (UniProt P27540); test: Inhibition of hypoxia-induced nuclear HIF1beta in human T47D cells at 10 uM after 4 hrs by Western blot analysis; type: cell-based
T47D [22] = test: Inhibition of cellular respiration in human T47D cells assessed as oxygen consumption at 10 uM; type: functional; method in brief: as §5
[23] = target: Hypoxia-inducible factor 1-alpha (Homo sapiens) (UniProt Q16665); test: Inhibition of hypoxia-induced nuclear HIF1alpha in human T47D cells at 10 uM after 4 hrs by Western blot analysis; type: cell-based
T47D [24] = test: Inhibition of electron transport protein complex 3 in human T47D cells assessed as decrease in oxygen consumption at 30 uM pretreated for 2 hrs before succinate addition by mitochondrial respiration assay; type: cell-based; method in brief: as §3
[25] = target: T1, Hypoxia inducible factors; HIF-1-alpha, HIF-2-alpha; test: Inhibition of hypoxia-induced HIF1 activation in human T47D cells at 30 uM after 16 hrs by pTK-HRE3-luciferase reporter gene assay; type: cell-based; method in brief: as §2
T47D [26] = test: Cytotoxicity against human T47D cells under hypoxic conditions at 30 uM after 48 hrs by natural red method; type: functional; method in brief: as §1
[27] = Selectivity for inhibition of hypoxia-induced HIF1 activation in human T47D cells over cytotoxicity to human T47D cells; type: toxicity, cell-based

Chain of Hypoxia-inducible factor 1-alpha (Homo sapiens) (Q16665 whole entry, looked up): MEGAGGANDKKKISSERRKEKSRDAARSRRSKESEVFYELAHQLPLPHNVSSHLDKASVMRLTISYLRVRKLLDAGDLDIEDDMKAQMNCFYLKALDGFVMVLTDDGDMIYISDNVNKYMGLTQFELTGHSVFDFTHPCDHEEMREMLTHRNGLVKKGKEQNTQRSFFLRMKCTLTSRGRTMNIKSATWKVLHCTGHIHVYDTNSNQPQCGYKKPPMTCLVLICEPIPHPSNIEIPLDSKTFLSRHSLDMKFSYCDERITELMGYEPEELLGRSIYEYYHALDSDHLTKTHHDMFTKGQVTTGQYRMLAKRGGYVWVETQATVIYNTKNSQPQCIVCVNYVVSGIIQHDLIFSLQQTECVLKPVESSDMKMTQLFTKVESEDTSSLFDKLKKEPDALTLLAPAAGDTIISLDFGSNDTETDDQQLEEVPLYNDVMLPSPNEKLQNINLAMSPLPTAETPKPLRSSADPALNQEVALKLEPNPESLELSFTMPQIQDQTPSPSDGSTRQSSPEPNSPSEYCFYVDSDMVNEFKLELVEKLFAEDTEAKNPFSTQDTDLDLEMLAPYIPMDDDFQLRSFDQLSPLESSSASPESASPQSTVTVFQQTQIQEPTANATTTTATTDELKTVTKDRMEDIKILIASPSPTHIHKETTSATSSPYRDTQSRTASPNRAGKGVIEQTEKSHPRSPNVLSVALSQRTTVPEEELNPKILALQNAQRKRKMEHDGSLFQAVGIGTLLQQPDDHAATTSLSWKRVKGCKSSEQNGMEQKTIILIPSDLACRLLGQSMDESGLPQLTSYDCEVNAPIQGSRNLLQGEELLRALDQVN
Chain of Aryl hydrocarbon receptor nuclear translocator (Homo sapiens) (P27540 whole entry): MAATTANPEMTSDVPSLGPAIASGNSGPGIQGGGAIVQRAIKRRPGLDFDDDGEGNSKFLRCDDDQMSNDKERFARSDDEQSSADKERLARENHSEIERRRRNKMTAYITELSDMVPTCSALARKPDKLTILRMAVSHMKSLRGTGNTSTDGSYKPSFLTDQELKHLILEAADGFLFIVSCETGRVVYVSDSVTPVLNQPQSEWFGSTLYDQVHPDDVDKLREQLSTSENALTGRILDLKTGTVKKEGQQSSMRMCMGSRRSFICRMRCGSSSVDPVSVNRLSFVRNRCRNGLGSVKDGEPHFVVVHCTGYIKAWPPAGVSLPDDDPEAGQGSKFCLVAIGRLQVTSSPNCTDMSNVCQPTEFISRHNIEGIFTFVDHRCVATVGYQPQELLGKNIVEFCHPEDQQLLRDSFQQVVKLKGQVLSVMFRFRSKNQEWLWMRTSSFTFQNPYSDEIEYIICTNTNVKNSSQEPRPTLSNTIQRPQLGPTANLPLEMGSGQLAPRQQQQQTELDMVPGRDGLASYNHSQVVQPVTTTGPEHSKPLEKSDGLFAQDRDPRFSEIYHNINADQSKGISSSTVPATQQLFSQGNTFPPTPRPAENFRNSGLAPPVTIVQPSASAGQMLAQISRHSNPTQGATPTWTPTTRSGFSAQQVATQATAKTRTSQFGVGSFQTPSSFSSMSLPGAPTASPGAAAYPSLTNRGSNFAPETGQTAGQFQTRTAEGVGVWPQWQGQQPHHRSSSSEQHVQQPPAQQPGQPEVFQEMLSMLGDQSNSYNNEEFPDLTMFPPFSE

IC50 [3] [µM] | IC50 [4] [µM] | IC50 [6] [µM] | IC50 [8] [µM] | SMILES | IC50 (MDA-MB-231 [1]) [µM] | IC50 (PC-3 [2]) [µM] | IC50 (MDA-MB-231 [5]) [µM] | IC50 (T47D [7]) [µM] | IC50 (MCF7 [9]) [µM] | IC50 (PC-3 [10]) [µM] | IC50 (T47D [11]) [µM] | IC50 (MCF7 [12]) [µM] | further results
0.5 | 0.9 | 0.2 | 1 | CC(=O)C1=CC[C@H]2[C@]3(C)CC[C@H]4C(C)(C)CCC[C@]4(CO)[C@H]3CC(=O)[C@]2(C)[C@H]1C=O | 0.3 | 1.1 | 0.3 | 1.2 | 0.6 | 0.8 | 1.8 | 0.6 | 
2.7 | 7.7 | 1 | 9 | COC(=O)[C@]12CCCC(C)(C)[C@@H]1CC[C@@]1(C)[C@@H]3CC=C(C(C)=O)[C@H](C=O)[C@@]3(C)C(=O)C[C@@H]12 | 2 | 10.2 | 1.9 | 5.5 | 6.8 | 6.4 | 10.8 | 6.1 | 
0.4 | 0.5 | 0.2 | 0.8 | CC(=O)C1=CC[C@H]2[C@]3(C)CC[C@H]4C(C)(C)CCC[C@]4(CO)[C@H]3C[C@H](O)[C@]2(C)[C@H]1C=O |  | 0.9 |  | 1 | 0.7 |  | 1.6 |  | selectivity ratio [13]: 3
2.9 | > 30 | 10.9 | > 30 | C/C(=C\CCc1ccoc1)CC/C=C(\C)CCCC1=CC(=O)OC1 [FUROSPONGOLIDE] | > 30 | > 30 | > 30 | 14 | > 30 | > 30 | > 30 | 29 | Activity (T47D [14]): inactive; Activity (T47D [15]): inactive; inhibition (T47D [16]): inactive; Activity (T47D [17]): Active; inhibition (T47D [18]): Dose-dependent effect; inhibition (T47D [19]): Active; inhibition [20]: inactive; inhibition [21]: Active; inhibition at 10 µM (T47D [22]): 38%; inhibition [23]: Active; Activity (T47D [24]): inactive; inhibition [25]: 97%; inhibition at 30 µM (T47D [26]): 26%; selectivity ratio [27]: > 10
